Measured values published in ChEMBL document CHEMBL5321226, “Structure-directed identification of pyridine-2-methylamine derivatives as MmpL3 inhibitors for use as antitubercular agents” (Eur J Med Chem, 2023).
Converted amounts (≈) assume the structure as drawn.

How the values were obtained:
[1] = Cytotoxicity against African green monkey Vero cells assessed as reduction in cell viability incubated for 72 hrs by alamar blue staining based fluorescence microplate reader analysis; assay type: toxicity; settings: African green monkey (Chlorocebus sabaeus)
How it was run: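 Vero cell cytotoxicity was read out by Alamar Blue (MABA) and expressed as IC50. Other details follow earlier reports.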

[2] = molecular target: Voltage-gated inwardly rectifying potassium channel KCNH2 (Homo sapiens, UniProt Q12809); experiment: Inhibition of human ERG at 10 uM by patch-clamp electrophysiology assay; assay type: toxicity
Voltage-gated inwardly rectifying potassium channel KCNH2, sequence (Q12809 whole entry): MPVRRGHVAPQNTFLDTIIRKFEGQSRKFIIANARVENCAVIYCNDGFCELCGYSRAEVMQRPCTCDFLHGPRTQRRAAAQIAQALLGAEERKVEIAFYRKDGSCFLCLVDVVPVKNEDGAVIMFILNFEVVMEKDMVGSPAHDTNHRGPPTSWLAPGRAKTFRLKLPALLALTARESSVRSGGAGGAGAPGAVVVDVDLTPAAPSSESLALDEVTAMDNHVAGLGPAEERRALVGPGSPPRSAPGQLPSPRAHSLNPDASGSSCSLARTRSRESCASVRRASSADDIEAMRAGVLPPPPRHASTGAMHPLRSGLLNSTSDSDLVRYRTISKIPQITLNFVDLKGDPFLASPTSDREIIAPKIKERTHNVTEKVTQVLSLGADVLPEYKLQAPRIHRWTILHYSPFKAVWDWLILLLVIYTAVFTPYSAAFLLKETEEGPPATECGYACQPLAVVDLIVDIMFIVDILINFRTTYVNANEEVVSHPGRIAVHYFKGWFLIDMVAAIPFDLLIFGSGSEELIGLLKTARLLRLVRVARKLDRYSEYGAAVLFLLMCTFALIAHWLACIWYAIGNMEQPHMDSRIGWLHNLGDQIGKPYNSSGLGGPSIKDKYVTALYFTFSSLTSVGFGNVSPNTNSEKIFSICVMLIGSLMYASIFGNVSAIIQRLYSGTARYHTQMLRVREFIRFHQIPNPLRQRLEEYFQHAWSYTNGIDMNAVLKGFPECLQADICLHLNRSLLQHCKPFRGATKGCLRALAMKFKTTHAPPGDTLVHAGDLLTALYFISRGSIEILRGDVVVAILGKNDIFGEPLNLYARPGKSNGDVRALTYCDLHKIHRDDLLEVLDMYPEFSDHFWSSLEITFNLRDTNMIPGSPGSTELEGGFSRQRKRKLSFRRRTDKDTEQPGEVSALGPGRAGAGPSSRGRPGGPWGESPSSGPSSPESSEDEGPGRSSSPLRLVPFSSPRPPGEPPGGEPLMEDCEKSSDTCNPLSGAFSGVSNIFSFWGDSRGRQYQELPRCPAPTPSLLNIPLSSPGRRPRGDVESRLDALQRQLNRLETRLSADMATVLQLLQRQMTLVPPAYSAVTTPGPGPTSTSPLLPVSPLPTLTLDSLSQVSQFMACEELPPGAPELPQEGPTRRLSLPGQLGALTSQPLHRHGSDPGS
How it was run: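 hERG K+ channel current was measured by manual patch-clamp electrophysiology with the test compound at 10 μM. […] The inhibition rate is the average of three individual measurements.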

[3] = Metabolic stability in human liver microsomes assessed as half life and mesured upto 60 mins in presence of NADPH; assay type: ADME, Microsome; settings: 1 h
How it was run: (§1)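 Compounds were incubated with human liver microsomes for 60 min, with or without NADPH cofactor. Substrate concentration after 60 min was normalized to the time-zero concentration to give % remaining. Half-life was derived from the incubations, and intrinsic clearance was calculated as CLint(mic) = 0.693/half-life/mg microsomal protein per mL.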

[4] = Metabolic stability in human liver microsomes assessed as intrinsic clearance and mesured upto 60 mins in presence of NADPH; assay type: ADME, Microsome; settings: 1 h
[5] = Metabolic stability in human liver microsomes assessed as parent compound remaining and mesured after 60 mins in absence of NADPH; assay type: ADME, Microsome; settings: 1 h
[6] = Metabolic stability in human liver microsomes assessed as parent compound remaining and mesured after 60 mins in presence of NADPH; assay type: ADME, Microsome; settings: read-out: Stability; how it was run: as §1
[7] = test system: Mycobacterium tuberculosis; experiment: Antimycobacterial activity against drug susceptible Mycobacterium tuberculosis V4207 assessed as bacterial growth inhibition incubated for 7 to 14 days by MABA assay; assay type: functional; settings: time 7-14 day
[8] = Mycobacterium tuberculosis, V4207, read-out: MIC90

In the case of `CC(C)c1ccc(-c2cncc(CN3CC[Si](C)(C)CC3)c2)cc1`, the IC50 at 72 h [1] is reported as ≥ 32 µg/mL.

In the case of `CC(C)c1ccc(-c2ccnc(CN3CCC4(CC3)OCCCO4)c2)cc1`, the IC50 at 72 h [1] is reported as ≥ 32 µg/mL.

`CC(C)c1ccc(-c2ccnc(CNC3CCCCCCC3)c2)cc1` gave an IC50 at 72 h [1] of 16 µg/mL (≈ 47.5 µM).

With `c1ccc(-c2ccc(-c3ccnc(CN4CCC5(CCCCC5)CC4)c3)cc2)cc1` the IC50 at 72 h [1] was ≥ 32 µg/mL.

For `C[Si]1(C)CCN(Cc2cc(-c3ccc(C4CCCCC4)cc3)ccn2)CC1`, the IC50 at 72 h [1] was ≥ 32 µg/mL.

For `c1ccc(-c2ccc(-c3ccnc(CN4CCC5(CCCC5)CC4)c3)cc2)cc1`, the “inhibition (INH)” value [2] was 52.7%, the t1/2 [3] was 49.5 min and the CLH [4] was 28 µL/min/mg. The IC50 at 72 h [1] was 16 µg/mL (≈ 41.8 µM), the Stability [5] was “Stable” and the remaining at 1 h [6] was 43.1%.

For `CC(C)Cc1ccc(-c2ccnc(CN3CC[Si](C)(C)CC3)c2)cc1`, the IC50 at 72 h [1] was ≥ 32 µg/mL.

In the case of `c1cc(-c2ccc(-c3ccoc3)cc2)cc(CN2CCC3(CCCC3)CC2)n1`, the t1/2 [3] is reported as 1.8 min, the CLH [4] is reported as 758 µL/min/mg and the Stability [5] is reported as “Stable”. The remaining at 1 h [6] was 0.2%.

With `CC(C)Cc1ccc(-c2ccnc(CN3CCC(C)CC3)c2)cc1` the IC50 at 72 h [1] was ≥ 32 µg/mL.

With `CC(C)c1ccc(-c2ccnc(CNC3CCCCCC3)c2)cc1` the IC50 at 72 h [1] was 16 µg/mL (≈ 49.6 µM).

With `CC(C)c1ccc(-c2ccnc(CNC34CC5CC(CC(C5)C3)C4)c2)cc1` the IC50 at 72 h [1] was 16 µg/mL (≈ 44.4 µM).

`CC(C)(C)c1ccc(-c2ccnc(CN3CC[Si](C)(C)CC3)c2)cc1` gave an IC50 at 72 h [1] of 16 µg/mL (≈ 45.4 µM).

In the case of `Cc1ccc(-c2ccc(-c3ccnc(CN4CCC5(CCCC5)CC4)c3)cc2)cc1`, the IC50 at 72 h [1] is reported as ≥ 32 µg/mL.

For `CC(C)c1ccc(-c2ccnc(CN3CCC4(CCCC4)CC3)c2)cc1`, the t1/2 [3] was 11.3 min, the CLH [4] was 122.9 µL/min/mg and the Stability [5] was “Stable”. For the same compound, the remaining at 1 h [6] was 1.5%.

In the case of `Clc1ccc(-c2ccc(-c3ccnc(CN4CCC5(CCCC5)CC4)c3)cc2)cc1`, the IC50 at 72 h [1] is reported as ≥ 32 µg/mL.

For `CC(C)c1ccc(-c2nc(CN3CC[Si](C)(C)CC3)co2)cc1`, the IC50 at 72 h [1] was ≥ 32 µg/mL.

With `CC(C)c1ccc(-c2ccnc(CNC3C4CC5CC(C4)CC3C5)c2)cc1` (stereo not drawn) the IC50 at 72 h [1] was ≥ 32 µg/mL.

With `CC(C)c1ccc(-c2ccnc(CN3CC[Si](C)(C)CC3)c2)cc1` the IC50 at 72 h [1] was ≥ 32 µg/mL.

For `C[Si]1(C)CCN(Cc2cc(-c3ccc(-c4ccccc4)cc3)ccn2)CC1`, the IC50 at 72 h [1] was ≥ 32 µg/mL.

For `O=C(O)Cc1ccccc1Nc1c(Cl)cccc1Cl` [DICLOFENAC], the Stability [5] was “Stable”.

With `NNC(=O)c1ccncc1` [ISONIAZID] the MIC90 [7] was 0.04 µg/mL (≈ 0.292 µM).

In the case of `NC[C@H]1O[C@H](O[C@H]2[C@H](O)[C@@H](O[C@H]3O[C@H](CO)[C@@H](O)[C@H](N)[C@H]3O)[C@H](N)C[C@@H]2N)[C@H](O)[C@@H](O)[C@@H]1O` [KANAMYCIN], the MIC90 [7, 8] is reported as 2 µg/mL (≈ 4.13 µM).

Work on `C[C@H]1COc2c(N3CCN(C)CC3)c(F)cc3c(=O)c(C(=O)O)cn1c23` [LEVOFLOXACIN ANHYDROUS] yielded an MIC90 [7, 8] of 0.125 µg/mL (≈ 0.346 µM).

Work on `CC1COc2c(N3CCN(C)CC3)c(F)cc3c(=O)c(C(=O)O)cn1c23` (stereo not drawn) [OFLOXACIN] yielded an MIC90 [7, 8] of 0.5 µg/mL (≈ 1.38 µM).

`CO[C@H]1/C=C/O[C@@]2(C)Oc3c(C)c(O)c4c(O)c(c(/C=N/N5CCN(C)CC5)c(O)c4c3C2=O)NC(=O)/C(C)=C\C=C\[C@H](C)[C@H](O)[C@@H](C)[C@@H](O)[C@@H](C)[C@H](OC(C)=O)[C@@H]1C` [RIFAMPIN] showed an MIC90 [7, 8] of 0.063 µg/mL (≈ 0.0766 µM).

For `C[C@]12CC[C@H]3[C@@H](CCC4=CC(=O)CC[C@@]43C)[C@@H]1CC[C@@H]2O` [TESTOSTERONE], the Stability [5] was “Stable” and the remaining at 1 h [6] was 3.9%.
